Measurements reported in ChEMBL document CHEMBL5247650, “New Dual Inhibitors of Bacterial Topoisomerases with Broad-Spectrum Antibacterial Activity and In Vivo Efficacy against Vancomycin-Intermediate Staphylococcus aureus” (J Med Chem, 2023).
In brackets after ≈: the same amount, converted by molar mass. Blank lines part the entries; values can stand above or below the compound they belong to. Activity calls are given as the source filed them. No cut-off for these calls is given here.

Assays:
Enterococcus faecium = test: Antibacterial activity against Enterococcus faecium ATCC 700221 assessed as bacterial growth inhibition incubated for 18 hrs by microplate reader based analysis; format: functional
Enterococcus faecalis = test: Antibacterial activity against Enterococcus faecalis ATCC 29212 assessed as bacterial growth inhibition incubated for 18 hrs by microplate reader based analysis; format: functional
[1] = Inhibition of Escherichia coli DNA topoisomerase 4 relaxation
[2] = Thermodynamic solubility of compound in 100 mM PBS buffer at pH 7.4 incubated for 48 hrs under shaking condition by LC-MS/MS analysis; format: physicochemical; conditions: read-out: Therm_solubility
Enterobacter cloacae = test: Antibacterial activity against Enterobacter cloacae subsp. cloacae ATCC 13047 assessed as bacterial growth inhibition incubated for 18 hrs by microplate reader based analysis; format: functional
DNA gyrase = DNA gyrase (Escherichia coli, UniProt P0AES4+P0AES6); test: Inhibition of Escherichia coli DNA gyrase supercoiling; format: protein-complex assay
Procedure, shortened: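 E. coli gyrase supercoiling measured in a high-throughput plate assay from a commercial kit. Seven inhibitor concentrations; IC50 fitted from the curve, mean of three independent experiments.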

[3] = Metabolic stability in human liver microsomes assessed as intrinsic clearance […] at 1 uM measured upto 60 mins by LC-MS/MS analysis; format: ADME, Microsome; conditions: 1 h
Procedure, shortened: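 Pooled human liver microsomes at 0.5 mg/mL in 100 mM KPO4 pH 7.4, compound at 1 μM final. Started with 1 mM NADPH; sampled at 0, 5, 10, 20, 40 and 60 min. Quenched with cold acetonitrile plus internal standard; parent remaining measured by LC–MS/MS. Intrinsic clearance calculated by the Obach approach with literature scaling factors.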

MCF7 [4] = test: Cytotoxicity against human MCF7 cells assessed as reduction in cell growth upto 100 uM incubated for 72 hrs by MTS assay; format: toxicity, cell-based; conditions: mcf7, 72 h
HepG2 [5] = test: Cytotoxicity against human HepG2 cells assessed as reduction in cell growth upto 100 uM incubated for 72 hrs by MTS assay; format: toxicity, cell-based; conditions: hepg2, 72 h
MCF7 [6] = test: Cytotoxicity against human MCF7 cells assessed as reduction in cell growth upto 100 uM incubated for 72 hrs in absence of fetal bovine serum by MTS assay; format: toxicity, cell-based; conditions: mcf7, 72 h
HepG2 [7] = test: Cytotoxicity against human HepG2 cells assessed as reduction in cell growth upto 100 uM incubated for 72 hrs in absence of fetal bovine serum by MTS assay; format: toxicity, cell-based; conditions: hepg2, 72 h
HepG2 [8] = test: Mitotoxicity in human HepG2 cells upto 1000 uM incubated for 24 hrs by glu/gal assay; format: toxicity, cell-based; conditions: hepg2, 24 h
[9] = Genotoxicity in CHO-K1 cells up to 50 uM incubated for 24 hrs in presence of rat liver S9 fraction by micronucleus test; format: toxicity, subcellular, Cricetulus griseus; conditions: chinese hamster, s9, 24 h
[10] = Genotoxicity in CHO-K1 cells upto 100 uM incubated for 24 hrs in absence of rat liver S9 fraction by micronucleus test; format: toxicity, cell-based, Cricetulus griseus; conditions: chinese hamster, cho-k1, 24 h
[11] = target: T1, Voltage-gated inwardly rectifying potassium channel KCNH2 (Homo sapiens, UniProt Q12809); test: Inhibition of hERG potassium ion channel expressed in CHO cells at 50 microM by patch-clamp method; format: toxicity, cell-based
[12] = target: Sodium channel protein type 5 subunit alpha (Homo sapiens, UniProt Q14524); test: Inhibition of Nav1.5 ion channel (unknown origin) expressed in CHO cells at 10 microM by patch-clamp method; format: cell-based
[13] = target: T1, Voltage-gated inwardly rectifying potassium channel KCNH2; test: Inhibition of hERG channel expressed in HEK293 cells at -40 mV holding potential by whole-cell voltage clamp method; format: toxicity, cell-based
[14] = Hemolytic activity in human RBC assessed as hemolysis at 100 uM incubated for 45 mins under shaking condition by spectrophotometer analysis; format: toxicity, cell-based; conditions: erythrocyte
Acinetobacter baumannii [15] = test: Antibacterial activity against clinical isolate Acinetobacter baumannii assessed as bacterial growth inhibition at 4 ug/ml by CLSI based broth microdilution method relative to control; format: functional, organism-based; conditions: dose 4.0 µg/ml
Procedure, shortened: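 Hungarian clinical isolates and control strains were tested by the same CLSI broth microdilution procedure (MHBII, OD600 read-out after 18 h at 37 °C), run in 384-well plates.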

Acinetobacter baumannii [16] = test: Antibacterial activity against multi-drug resistant Acinetobacter baumannii assessed as bacterial growth inhibition by CLSI based broth microdilution method; format: functional
Acinetobacter baumannii [17] = test: Antibacterial activity against multi-drug resistant Acinetobacter baumannii assessed as bacterial growth inhibition at 8 ug/ml by CLSI based broth microdilution method relative to control; format: functional; design: scale not given: the % may be the effect or the level left; conditions: dose 8 µg/ml
Procedure, shortened: (§1)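 Panel of 100 A. baumannii strains of diverse geographic origin, 50 MDR and 50 non-MDR. Tested at a contract lab by broth microdilution following CLSI guidelines. Read-out is the percentage of strains inhibited at each concentration.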

Acinetobacter baumannii [18] = test: Antibacterial activity against non multi-drug resistant Acinetobacter baumannii assessed as bacterial growth inhibition at 8 ug/ml by CLSI based broth microdilution method relative to control; format: functional; design: scale not given: the % may be the effect or the level left; conditions: dose 8 µg/ml; procedure, shortened: as §1
Staphylococcus aureus [19] = test: Antibacterial activity against Staphylococcus aureus ATCC 29213 assessed as bacterial growth inhibition incubated for 18 hrs by microplate reader based analysis; format: functional
Staphylococcus aureus [20] = test: Antibacterial activity against Methicillin-resistant Staphylococcus aureus ATCC 43300 assessed as bacterial growth inhibition incubated for 18 hrs by microplate reader based analysis; format: functional
Procedure, shortened: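 Cation-adjusted Mueller Hinton broth II; strains grown overnight on agar then broth at 37 °C. Two-fold 12-step serial dilutions from DMSO stocks (final DMSO at most 0.64%), 5 × 10^4 cells per well, three parallel replicates, 37 °C with 150 rpm shaking for 18 h.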

Staphylococcus aureus [21] = test: Antibacterial activity against Vancomycin-intermediate Staphylococcus aureus ATCC 700699 assessed as bacterial growth inhibition incubated for 18 hrs by microplate reader based analysis; format: functional
Escherichia coli = test: Antibacterial activity against Escherichia coli ATCC 25922 assessed as bacterial growth inhibition incubated for 18 hrs by microplate reader based analysis; format: functional
Pseudomonas aeruginosa = test: Antibacterial activity against Pseudomonas aeruginosa ATCC 27853 assessed as bacterial growth inhibition incubated for 18 hrs by microplate reader based analysis; format: functional
Acinetobacter baumannii [22] = test: Antibacterial activity against Acinetobacter baumannii ATCC 17978 assessed as bacterial growth inhibition incubated for 18 hrs by microplate reader based analysis; format: functional
Klebsiella pneumoniae = test: Antibacterial activity against Klebsiella pneumoniae ATCC 10031 assessed as bacterial growth inhibition incubated for 18 hrs by microplate reader based analysis; format: functional
Acinetobacter baumannii [23] = test: Antibacterial activity against clinical isolate Acinetobacter baumannii assessed as bacterial growth inhibition at 32 ug/ml by CLSI based broth microdilution method relative to control; format: functional
[24] = Plasma protein binding in CD-1 mouse assessed as unbound fraction at 5 uM incubated for 4 hrs by equilibrium dialysis method; format: ADME, cell-free
Procedure, shortened: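 Equilibrium dialysis in pooled male CD-1 mouse plasma. Compound at 5 μM (0.5% DMSO), two replicates, 4 h at 37 °C, sampled at 0 min and 4 h. Buffer and plasma aliquots were matrix-matched, quenched with acetonitrile/methanol (2:1) containing internal standard, and analysed by LC–MS/MS. Caffeine, verapamil and nicardipine served as binding controls.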

Topoisomerase IV = Topoisomerase IV (Staphylococcus aureus, UniProt P0C1S7+P0C1U9); test: Inhibition of Staphylococcus aureus topoisomerase 4 decatenation incubated for 30 mins in presence of ATP by ethidium bromide staining based analysis; format: protein-complex assay
[25] = Inhibition of Acinetobacter baumannii topoisomerase 4 decatenation incubated for 30 mins in presence of ATP by ethidium bromide staining based analysis
[26] = Inhibition of Pseudomonas aeruginosa topoisomerase 4 decatenation incubated for 30 mins in presence of ATP by ethidium bromide staining based analysis

T1 sequence (Q12809 whole entry): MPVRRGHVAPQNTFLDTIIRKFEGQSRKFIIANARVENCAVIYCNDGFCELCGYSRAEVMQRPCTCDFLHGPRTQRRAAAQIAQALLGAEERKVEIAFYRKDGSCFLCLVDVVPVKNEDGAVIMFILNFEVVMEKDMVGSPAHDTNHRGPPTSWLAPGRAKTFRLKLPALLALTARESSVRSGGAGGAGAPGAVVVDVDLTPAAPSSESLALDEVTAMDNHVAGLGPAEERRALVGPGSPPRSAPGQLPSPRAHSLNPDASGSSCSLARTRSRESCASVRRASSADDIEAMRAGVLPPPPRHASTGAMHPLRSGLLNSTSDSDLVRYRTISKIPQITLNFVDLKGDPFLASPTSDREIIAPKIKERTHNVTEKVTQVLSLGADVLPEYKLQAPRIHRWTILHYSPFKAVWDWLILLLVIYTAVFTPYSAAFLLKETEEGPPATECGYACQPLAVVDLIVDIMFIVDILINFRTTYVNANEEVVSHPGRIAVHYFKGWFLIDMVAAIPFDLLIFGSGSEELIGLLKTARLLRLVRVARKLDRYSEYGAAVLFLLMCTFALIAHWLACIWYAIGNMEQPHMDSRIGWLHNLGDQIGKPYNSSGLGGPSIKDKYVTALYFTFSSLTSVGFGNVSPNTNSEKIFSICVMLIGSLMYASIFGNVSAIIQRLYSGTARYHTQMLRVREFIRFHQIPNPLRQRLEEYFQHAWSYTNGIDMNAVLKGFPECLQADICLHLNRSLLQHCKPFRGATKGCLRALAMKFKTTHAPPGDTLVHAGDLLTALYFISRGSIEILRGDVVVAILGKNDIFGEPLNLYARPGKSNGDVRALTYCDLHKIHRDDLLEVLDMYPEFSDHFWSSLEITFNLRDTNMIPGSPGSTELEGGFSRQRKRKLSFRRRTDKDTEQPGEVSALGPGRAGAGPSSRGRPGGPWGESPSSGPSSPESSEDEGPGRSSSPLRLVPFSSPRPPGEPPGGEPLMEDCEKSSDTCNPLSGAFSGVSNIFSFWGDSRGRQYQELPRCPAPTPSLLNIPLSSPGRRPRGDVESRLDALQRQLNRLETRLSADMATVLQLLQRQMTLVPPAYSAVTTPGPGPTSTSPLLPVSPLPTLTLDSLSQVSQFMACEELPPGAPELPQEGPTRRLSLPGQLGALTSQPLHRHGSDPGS
Sequence of Sodium channel protein type 5 subunit alpha (Q14524 whole entry): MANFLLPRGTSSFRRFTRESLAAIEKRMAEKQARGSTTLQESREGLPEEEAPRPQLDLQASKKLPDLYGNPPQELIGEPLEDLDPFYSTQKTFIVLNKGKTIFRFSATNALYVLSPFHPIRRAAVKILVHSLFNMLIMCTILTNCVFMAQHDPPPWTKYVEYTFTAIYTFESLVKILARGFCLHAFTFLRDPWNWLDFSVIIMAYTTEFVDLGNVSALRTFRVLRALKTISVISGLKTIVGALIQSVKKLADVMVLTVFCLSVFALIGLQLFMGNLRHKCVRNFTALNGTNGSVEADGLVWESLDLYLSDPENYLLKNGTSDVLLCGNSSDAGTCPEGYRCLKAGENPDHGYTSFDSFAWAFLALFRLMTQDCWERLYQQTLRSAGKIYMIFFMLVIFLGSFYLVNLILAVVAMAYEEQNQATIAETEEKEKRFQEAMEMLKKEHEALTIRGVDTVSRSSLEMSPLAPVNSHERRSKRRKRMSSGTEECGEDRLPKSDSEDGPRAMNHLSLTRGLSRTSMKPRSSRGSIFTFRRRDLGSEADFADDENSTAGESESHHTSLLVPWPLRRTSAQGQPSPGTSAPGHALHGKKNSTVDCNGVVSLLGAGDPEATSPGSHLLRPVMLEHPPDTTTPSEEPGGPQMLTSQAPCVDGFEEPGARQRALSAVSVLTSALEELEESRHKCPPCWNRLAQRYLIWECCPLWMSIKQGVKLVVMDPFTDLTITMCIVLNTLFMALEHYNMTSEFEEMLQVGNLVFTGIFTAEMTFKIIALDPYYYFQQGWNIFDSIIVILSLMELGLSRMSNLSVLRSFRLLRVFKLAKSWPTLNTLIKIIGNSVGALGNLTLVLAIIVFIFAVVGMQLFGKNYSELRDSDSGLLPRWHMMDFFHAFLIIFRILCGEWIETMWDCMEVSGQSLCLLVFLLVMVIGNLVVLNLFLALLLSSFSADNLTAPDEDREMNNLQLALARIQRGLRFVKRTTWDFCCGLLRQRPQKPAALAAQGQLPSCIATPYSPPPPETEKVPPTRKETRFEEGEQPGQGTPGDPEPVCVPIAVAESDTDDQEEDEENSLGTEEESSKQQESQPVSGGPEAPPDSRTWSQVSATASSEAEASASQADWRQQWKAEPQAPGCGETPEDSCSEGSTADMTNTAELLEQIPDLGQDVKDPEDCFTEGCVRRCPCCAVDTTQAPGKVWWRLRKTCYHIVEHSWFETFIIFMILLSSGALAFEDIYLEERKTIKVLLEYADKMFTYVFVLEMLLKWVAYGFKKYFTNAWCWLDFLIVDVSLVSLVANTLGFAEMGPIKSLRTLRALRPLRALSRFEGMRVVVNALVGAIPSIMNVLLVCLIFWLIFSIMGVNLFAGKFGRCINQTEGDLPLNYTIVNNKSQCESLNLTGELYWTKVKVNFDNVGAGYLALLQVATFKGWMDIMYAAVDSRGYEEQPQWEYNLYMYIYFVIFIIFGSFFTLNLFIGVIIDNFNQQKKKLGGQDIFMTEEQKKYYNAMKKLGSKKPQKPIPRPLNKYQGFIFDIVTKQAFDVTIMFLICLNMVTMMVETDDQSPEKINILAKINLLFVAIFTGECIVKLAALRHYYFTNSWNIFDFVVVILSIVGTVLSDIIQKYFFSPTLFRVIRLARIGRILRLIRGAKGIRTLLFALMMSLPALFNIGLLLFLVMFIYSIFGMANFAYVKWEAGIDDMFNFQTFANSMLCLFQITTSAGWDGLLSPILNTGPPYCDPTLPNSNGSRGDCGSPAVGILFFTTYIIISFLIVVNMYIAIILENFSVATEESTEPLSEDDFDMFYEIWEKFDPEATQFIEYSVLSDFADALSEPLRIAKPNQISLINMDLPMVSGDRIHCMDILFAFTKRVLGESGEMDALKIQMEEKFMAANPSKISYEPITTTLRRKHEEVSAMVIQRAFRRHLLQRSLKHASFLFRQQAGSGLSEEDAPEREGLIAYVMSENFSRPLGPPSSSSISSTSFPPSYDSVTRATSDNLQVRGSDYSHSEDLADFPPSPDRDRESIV

- MIC (Enterococcus faecium): < 0.0312 µg/mL
- MIC (Enterococcus faecalis): < 0.0312 µg/mL
Compound: COCCCNc1cc(C(=O)O)cc2sc(NC(=O)c3[nH]c(C)c(Cl)c3Cl)nc12.N

- IC50 [1]: 120 nM
Compound: Cc1[nH]c(C(=O)Nc2nc3c(N4CCOC4=O)cc(C(=O)O)cc3s2)c(Cl)c1Cl

- IC50 [1]: < 100 nM
Compound: Cc1[nH]c(C(=O)Nc2nc3c(N4CCCC4)cc(C(=O)O)cc3s2)c(Cl)c1Cl

- MIC (Enterobacter cloacae): 16 µg/mL (≈ 33.2 µM)
Compound: Cc1[nH]c(C(=O)Nc2nc3c(N4C[C@H]5CC[C@@H](C4)O5)cc(C(=O)O)cc3s2)c(Cl)c1Cl

- IC50 [1]: 120 nM
Compound: Cc1[nH]c(C(=O)Nc2nc3c(CN4CCOCC4)cc(C(=O)O)cc3s2)c(Cl)c1Cl
- Activity (Escherichia coli): inactive
- Activity (Pseudomonas aeruginosa): inactive
- Activity (Acinetobacter baumannii [22]): inactive
- Activity (Klebsiella pneumoniae): inactive
- Activity (Enterobacter cloacae): inactive

- IC50 [1]: < 100 nM
Compound: Cc1[nH]c(C(=O)Nc2nc3c(N4CC[C@H](N)C4)cc(C(=O)O)cc3s2)c(Cl)c1Cl
- Activity (Escherichia coli): inactive
- Activity (Pseudomonas aeruginosa): inactive
- Activity (Acinetobacter baumannii [22]): inactive
- Activity (Enterobacter cloacae): inactive

- IC50 [1]: 120 nM
Compound: Cc1[nH]c(C(=O)Nc2nc3c(N4CC[C@H](N(C)C)C4)cc(C(=O)O)cc3s2)c(Cl)c1Cl
- Activity (Escherichia coli): inactive
- Activity (Pseudomonas aeruginosa): inactive
- Activity (Acinetobacter baumannii [22]): inactive
- Activity (Klebsiella pneumoniae): inactive
- Activity (Enterobacter cloacae): inactive

- fraction unbound at 4 h, 5 µM [24]: 0.011
Compound: Cc1[nH]c(C(=O)Nc2nc3c(N4CCOC[C@H]4C)cc(C(=O)O)cc3s2)c(Cl)c1Cl

- IC50 [1]: < 100 nM
Compound: Cc1[nH]c(C(=O)Nc2nc3c(N4CCC(=S)CC4)cc(C(=O)O)cc3s2)c(Cl)c1Cl

- IC50 (Topoisomerase IV): 13300 nM
- IC50 [25]: 9460 nM
- IC50 [26]: 8360 nM
Compound: CO[C@@H]1[C@@H](OC(N)=O)[C@@H](O)[C@H](Oc2ccc3c(O)c(NC(=O)c4ccc(O)c(CC=C(C)C)c4)c(=O)oc3c2C)OC1(C)C [NOVOBIOCIN]

More lines, now with the values behind:

Compound: Cc1[nH]c(C(=O)Nc2nc3c(N4[C@@H]5CC[C@H]4COC5)cc(C(=O)O)cc3s2)c(Cl)c1Cl
- IC50 [1]: 140 nM
- solubility thermodynamic at 48 h [2]: 0.26 µM (≈ 0.125 µg/mL)

Compound: Cc1[nH]c(C(=O)Nc2nc3c(N4CCOC[C@@H]4C)cc(C(=O)O)cc3s2)c(Cl)c1Cl
- IC50 (DNA gyrase): 17 nM

Compound: Cc1[nH]c(C(=O)Nc2nc3c(N4CCOCC4)cc(C(=O)O)cc3s2)c(Cl)c1Cl
- CLint [3]: 13 µL/min
- Activity (MCF7 [4]): Non-Toxic
- Activity (HepG2 [5]): Non-Toxic
- Activity (MCF7 [6]): Non-Toxic
- Activity (HepG2 [7]): Non-Toxic
- Activity (HepG2 [8]): Non-Toxic
- Activity [9]: Non-Toxic
- Activity [10]: Non-Toxic
- inhibition (INH) [11]: Not Active
- inhibition (INH) [12]: Not Active
- inhibition (INH) [13]: Not Active
- Activity [14]: Non-Toxic

Compound: COLISTIN
- inhibition (Acinetobacter baumannii [15]): Active

Compound: CN(C)c1cc(NC(=O)CNC(C)(C)C)c(O)c2c1C[C@H]1C[C@H]3[C@H](N(C)C)C(O)=C(C(N)=O)C(=O)[C@@]3(O)C(O)=C1C2=O [TIGECYCLINE]
- MIC (Acinetobacter baumannii [16]): > 16 µg/mL
- Activity (Acinetobacter baumannii [17]): 100%
- Activity (Acinetobacter baumannii [18]): 100%

Compound: Cc1[nH]c(C(=O)Nc2nc3c(N4CCOCC4)cc(C(=O)O)cc3s2)cc1Cl
- Activity (Enterococcus faecium): Active
- Activity (Enterococcus faecalis): Active
- Activity (Staphylococcus aureus [19]): Active
- Activity (Staphylococcus aureus [20]): Active
- Activity (Staphylococcus aureus [21]): Active

Compound: Cc1[nH]c(C(=O)Nc2nc3c(N4CCNCC4)cc(C(=O)O)cc3s2)c(Cl)c1Cl
- Activity (Escherichia coli): inactive
- Activity (Pseudomonas aeruginosa): inactive
- Activity (Acinetobacter baumannii [22]): inactive
- Activity (Klebsiella pneumoniae): inactive
- Activity (Enterobacter cloacae): inactive

Compound: C[C@H]1c2cccc(O)c2C(=O)C2=C(O)[C@]3(O)C(=O)C(C(N)=O)=C(O)[C@@H](N(C)C)[C@@H]3[C@@H](O)[C@@H]21 [DOXYCYCLINE]
- inhibition at 32 µg/mL (Acinetobacter baumannii [23]): 100%

Compound: Cc1[nH]c(C(=O)Nc2nc3c(N4CCC(O)CC4)cc(C(=O)O)cc3s2)c(Cl)c1Cl
- Activity (Escherichia coli): inactive
- Activity (Pseudomonas aeruginosa): inactive
- Activity (Acinetobacter baumannii [22]): inactive
- Activity (Enterobacter cloacae): inactive
